Assay outcomes: PubChem, several laboratories
Most compounds without a hit are left out; they make up all but 1.4% or so of the library.
CAL PDZ FP-1 = CAL PDZ peptide-binding inhibitors, primary screen, biochemical, fluorescence polarization, Cer-tagged CAL PDZ, HTS. Golgi-associated PDZ and coiled-coil motif-containing protein (Homo sapiens), Q9HD26. purified CAL PDZ, TMR-peptide fluorescence polarization, 1 h. inhibition, % at 20 µM. 0.02% of 330,000 active. AID 504414, 2011;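 active = highest replicate inhibition of at least 40%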
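Material: tagged CAL PDZ domain; buffer or medium: 25 mM sodium phosphate pH 7.4, 150 mM NaCl, TCEP, IgG, Thesit; compound dosing: single point, 20 µM; schedule: 1 h incubation at room temperature before polarization reading; measured by: FP readout, S and P plane fluorescence; read-out basis: percent inhibition from loss of millipolarization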
CDK5 inh = inhibitors of human CDK5/p35 kinase, primary screen, biochemical, single concentration; inhibition, % at 10 µM; Recombinant CDK5/p35, ADP-Glo luminescence, 60 min; 0.01% of 330,000 active; Cyclin-dependent kinase 5 (Homo sapiens) + Cyclin-dependent kinase 5 activator 1 (Homo …; AID 488839, 2010;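 active = highest replicate inhibition of at least 50% and at least 75% of replicates reaching 50%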
Target sequence (Q00535 whole entry, looked up): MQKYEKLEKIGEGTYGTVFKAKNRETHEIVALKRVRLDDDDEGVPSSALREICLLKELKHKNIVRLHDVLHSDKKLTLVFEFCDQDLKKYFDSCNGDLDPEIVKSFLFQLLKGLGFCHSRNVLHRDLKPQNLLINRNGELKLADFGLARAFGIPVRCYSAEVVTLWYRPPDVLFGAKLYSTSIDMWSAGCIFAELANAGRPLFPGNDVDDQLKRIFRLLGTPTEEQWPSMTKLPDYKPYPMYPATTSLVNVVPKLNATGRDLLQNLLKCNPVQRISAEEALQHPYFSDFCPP
Target sequence (Q15078 whole entry, looked up): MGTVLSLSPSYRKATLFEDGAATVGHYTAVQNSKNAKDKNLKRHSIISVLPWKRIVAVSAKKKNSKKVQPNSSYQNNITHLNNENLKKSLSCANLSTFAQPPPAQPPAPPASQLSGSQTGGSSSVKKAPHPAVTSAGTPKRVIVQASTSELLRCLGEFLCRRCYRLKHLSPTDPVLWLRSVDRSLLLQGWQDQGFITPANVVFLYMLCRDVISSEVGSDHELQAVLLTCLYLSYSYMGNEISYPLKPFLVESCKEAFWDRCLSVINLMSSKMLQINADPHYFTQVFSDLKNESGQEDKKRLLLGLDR
TbMetRS inhib = T. brucei MetRS inhibitors, primary screen, biochemical, luminescence; purified T. brucei MetRS, ATP depletion, Kinase-Glo luminescence; inhibition, % at 11.9 µM; AID 624268, 2012; methionyl-tRNA synthetase (Trypanosoma brucei brucei); 0.4% of 360,000 active;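 active = inhibition above a per-plate cutoff of the control wells' mean inhibition plus 3 SD, cut at about 5.5% in these data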
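Test system: purified T. brucei MetRS enzyme. Also added: ATP, methionine and E. coli bulk tRNA substrates. Compound: 11.9 µM single point. Schedule: 15 min enzyme-compound preincubation, 2 h reaction, 10 min detection, 25 °C. Signal: luciferase luminescence of residual ATP, Kinase-Glo. Evaluation: percent inhibition versus plate control medians. Controls: DMSO wells, low control.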
PvdQ inh = P. aeruginosa PvdQ acylase inhibitors, primary screen, biochemical, fluorescence, plate reader and imaging, single point | PvdQ acylase [Pseudomonas aeruginosa LESB58] | purified PvdQ acylase | inhibition, % at 10 µM | 0.063% of 340,000 active; in the data active = inhibition above about 30%, passing the limit was not always enough
CAL PDZ FP-2 = untagged CAL PDZ binding inhibitors, primary screen, biochemical, fluorescence polarization, HTS; purified CAL PDZ, TMR-peptide fluorescence polarization, 1 h; inhibition, % at 24.9 µM; AID 602252, 2012; 0.92% of 300,000 active; Golgi-associated PDZ and coiled-coil motif-containing protein (Homo sapiens), Q9HD26;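 active = mean inhibition of at least 30% with at least half of replicates also reaching 30%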
DYRK1A inh = rat Dyrk1A kinase inhibitors, primary screen, biochemical, single point, plate reader. ADP-Glo luminescence, NFATc1 peptide. 0.43% of 310,000 active. Dual specificity tyrosine-phosphorylation-regulated kinase 1A (Rattus norvegicus), Q63470. inhibition, % at 12.5 µM; in the data active = inhibition above about 50%
Of the large screens only hits and unclear results are named; the others gave an inactive call.

COC(=O)[C@]12CCCCC=C1N(Cc1cccc3ccccc13)C(=O)[C@H](CC(=O)NCC1CCCCC1)C2	none (no result: CAL PDZ FP-1, CDK5 inh, PvdQ inh, CAL PDZ FP-2, DYRK1A inh)
O=C(NCc1cccc(C(F)(F)F)c1)C1C(=O)Nc2ccccc2C(=O)N1C1CCCC1 (stereo unspecified)	none (no result: CAL PDZ FP-1, CDK5 inh, PvdQ inh, CAL PDZ FP-2, DYRK1A inh)
NS(=O)(=O)c1ccc(CCNC(=O)COC(=O)Cc2ccc([N+](=O)[O-])cc2)cc1	CAL PDZ FP-2 34 (no result: DYRK1A inh)
CN1C(=O)/C(=C/c2ccc(OC(=O)c3ccco3)cc2)SC1=S	CAL PDZ FP-2 active
CCn1ncc(Br)c1C(=O)Nc1cccc(F)c1	CAL PDZ FP-2 33
O=C(Cc1ncon1)Nc1ccc(F)c(F)c1F	CAL PDZ FP-2 78 (no result: DYRK1A inh)
Clc1cccc(-c2nnc(SCc3nc4ccccc4[nH]3)n2Cc2ccco2)c1	none
CCNc1ccc(C(=O)NN=C2CCCC2)cc1[N+](=O)[O-]	CAL PDZ FP-2 32
O=C(C#Cc1ccccc1)Nc1ccc(F)cc1	none (no result: DYRK1A inh)
Cc1ccccc1Nc1nc(N)nc(CN2C(=O)NC3(CCCCC3C)C2=O)n1 (stereo unspecified)	CAL PDZ FP-2 50
CC1=C(C(=O)N(C(C)C)C(C)C)CC(CC(=O)NCCN2CCOCC2)C(=O)N1CCCN1CCCC1=O (stereo unspecified)	none (no result: CAL PDZ FP-1, CDK5 inh, PvdQ inh, CAL PDZ FP-2, DYRK1A inh)
O=C1CCCN1CC(O)CS(=O)(=O)Cc1ccccc1 (stereo unspecified)	CAL PDZ FP-2 46 (no result: CAL PDZ FP-1)
O=Cc1cc(N=Nc2ccc(S(=O)(=O)O)cc2)ccc1O	none
COc1cc(NC(=O)C2CCCN(S(=O)(=O)c3cccc4nsnc34)C2)cc(OC)c1 (stereo unspecified)	CAL PDZ FP-2 58
CC(C)(C)OC(=O)N(CC1CCNCC1)C(=O)c1[nH]c(C(F)(F)F)nc1-c1ccccc1	none (no result: CAL PDZ FP-1, CDK5 inh, PvdQ inh, CAL PDZ FP-2, DYRK1A inh)
COc1cc(S(=O)(=O)Nc2cccc3cn[nH]c23)c(OC)cc1Cl	CAL PDZ FP-2 95
O=C(O)c1cc2c(cc1Cl)N1CCCCCC1=NS2(=O)=O	CAL PDZ FP-2 51
Cc1nc(N2CCOCC2)c2cc(-c3ccccc3)sc2n1	none
Nc1nonc1-n1nnc(C(=O)N/N=C/c2ccc(O)cc2)c1COc1ccc(F)cc1	none
COCCSc1nnc(NC(=O)c2ccc(OC)c([N+](=O)[O-])c2)s1	CAL PDZ FP-2 53
CC(C)C[C@@H](CO)NS(=O)(=O)c1c(F)cccc1F	CAL PDZ FP-2 35.2
CN(CCO)c1nc(N)c2c(N)nc3c(c2c1C#N)CC(=O)N3Cc1cccs1	CAL PDZ FP-2 123
COc1cc(OC)cc(C(=O)NC(=S)Nc2ccc(Cl)c(C(=O)O)c2)c1	none (no result: CAL PDZ FP-2)
CCC(=NC)C1=C(O)CC(c2ccccc2)CC1=O (stereo unspecified)	CAL PDZ FP-2 71 (no result: CAL PDZ FP-1)
O=C(c1cccc(C(F)(F)F)c1)C1CCCN(C(=O)CCn2cnnn2)C1 (stereo unspecified)	CAL PDZ FP-2 52
COc1cc(C(=O)NC(c2ccccc2)c2ccccc2)cc(OC)c1OC	CAL PDZ FP-2 51
Cn1c(Cc2ccccc2)n[nH]c1=S	none
O=S(=O)(O)c1cc(Cl)cc(N=Nc2ccc(O)cc2O)c1O	none
COc1ccccc1N1CCN(C2C(=O)Nc3ccccc3-n3nnnc32)CC1 (stereo unspecified)	none (no result: CAL PDZ FP-1, CDK5 inh, PvdQ inh, CAL PDZ FP-2, DYRK1A inh)
Cc1cc2ncc(S(C)(=O)=O)c(N)n2n1	CAL PDZ FP-2 55.6 (no result: DYRK1A inh)
COC1=CC(C)C2CC3OC(=O)CC4C(C)=C(OC)C(=O)C(C2(C)C1=O)C34C (stereo unspecified)	none (no result: CAL PDZ FP-1, CDK5 inh, PvdQ inh, CAL PDZ FP-2, DYRK1A inh)
CCOC(=O)Cc1ccc(Nc2nc(NCCOC)nc3ccsc23)cc1	none (no result: CAL PDZ FP-1, CDK5 inh, PvdQ inh, CAL PDZ FP-2, DYRK1A inh)
CC1CCN(C(=O)CSc2nnc(CNC(=O)c3ccc(S(=O)(=O)N(C)C)cc3)o2)CC1	CAL PDZ FP-2 55
Cc1noc(C)c1-c1ccc(C(=O)NCCC(F)(F)F)c2occc12	none (no result: CAL PDZ FP-1, CDK5 inh, PvdQ inh, CAL PDZ FP-2, DYRK1A inh)
CN(Cc1ccccc1)C(=O)[C@@H]1CCCN1	none (no result: CAL PDZ FP-1, CDK5 inh, PvdQ inh, CAL PDZ FP-2, DYRK1A inh)
